Bioassay records: PubChem, The Scripps Research Institute Molecular Screening Center
HEK293 NFkB inh: inhibitors of the PMA/ionomycin-induced NF-kB reporter in HEK293 cells | AID 465 | actives 0.21% (n = 62,000) | HEK-293 NF-kB luciferase reporter, luminescence | inhibition, % at 3 µM;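 active = inhibition above the mean of all tested compounds plus 3 SD, cut at about 40% in these data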;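 also: 0% = stimulated DMSO wells and 100% = 10 µM reference inhibitor 5653914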
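Timing: 1 h pretreatment, 16 h stimulation, 37 °C; system: HEK-293 cells with stable firefly luciferase reporter driven by four HIV NF-kB elements; doses: 3 µM once, 0.30% DMSO; measured by: luciferase luminescence; control set: DMSO and 10 µM reference inhibitor; repeats: single test; reagent: PMA plus ionomycin mix as NF-kB-activating stimulus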
RORA act: RORA (human) activation; P35398; CHO-K1 Gal4-RORA LBD luciferase reporter, luminescence; percent increase over mock-subtracted basal signal; activation, % at 10 µM; actives 1.5% (n = 65,000);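 active = activation above the mean of all tested compounds plus 3 SD, cut at about 49% in these data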;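 also: 0% = DMSO-treated RORA cells and 100% = added signal equal to DMSO minus mock-transfected cells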
Target sequence (P35398 whole entry, looked up, the tested form may be a part): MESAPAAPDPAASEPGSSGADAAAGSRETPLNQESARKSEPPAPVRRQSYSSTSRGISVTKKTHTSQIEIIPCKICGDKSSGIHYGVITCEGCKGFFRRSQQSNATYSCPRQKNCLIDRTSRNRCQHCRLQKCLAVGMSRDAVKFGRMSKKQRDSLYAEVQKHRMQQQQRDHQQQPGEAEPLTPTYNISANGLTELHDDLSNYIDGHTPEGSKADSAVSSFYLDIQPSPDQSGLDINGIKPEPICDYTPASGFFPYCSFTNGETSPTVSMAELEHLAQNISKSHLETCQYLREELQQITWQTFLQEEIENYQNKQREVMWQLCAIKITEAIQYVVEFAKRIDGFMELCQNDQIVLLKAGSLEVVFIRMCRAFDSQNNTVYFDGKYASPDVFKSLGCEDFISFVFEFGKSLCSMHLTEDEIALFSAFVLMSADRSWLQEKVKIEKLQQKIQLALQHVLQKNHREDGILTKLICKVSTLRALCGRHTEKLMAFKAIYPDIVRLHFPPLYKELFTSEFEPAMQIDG
SF-1 act: SF-1 (human) activation. AID 522. CHO-K1 Gal4-SF-1 LBD luciferase reporter; % increase over DMSO SF-1-specific signal. actives 1.9% (n = 65,000). activation, % at 10 µM. Q13285;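 active = activation above the mean activation of all tested compounds plus 3 SD, cut at about 50% in these data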
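Test system: CHO-K1 cells with Gal4–hSF-1 LBD chimera plus Gal4-driven luciferase; Input: 4,000 cells/well; Compound: 10 µM only; Times: 20 h compound treatment, 37 °C; Measured by: steady-glow luciferase luminescence, read after 15 min reagent incubation; Measure: percent activation versus DMSO; Control set: DMSO and mock-transfected background; Replicates: one test per compound.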
Jurkat tox 60K: cytotoxic compounds reducing Jurkat cell viability | Jurkat E6.1 viability, ATP luminescence, 48 h | actives 1.2% (n = 56,000) | inhibition, % at 4 µM | AID 463;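 active = inhibition above the mean inhibition of all tested compounds plus 3 SD, cut at about 28% in these data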
* marks the source's active call; other numbers are inactive results; nt = not tested or not shown. This is a sample that favours compounds with a hit; in the whole collection about 3.9% have one here.

SMILES	HEK293 NFkB inh	RORA act	SF-1 act	Jurkat tox 60K
COc1cc(C)c(C(C)C)cc1S(=O)(=O)n1cnc(C)c1	13	80*	15	85*
COc1ccc(CCC(C(O)C(F)(F)F)S(=O)c2ccccc2)cc1 (stereo unspecified)	14	8	12	nt
CC(C)(C)C1CCc2[nH]c3ccccc3c(=O)c2C1 (stereo unspecified)	-18	98*	56*	-4
COc1ccc(Cn2c(C3CC3)nc3ccc(NC(=O)C4CC4)cc3c2=O)cc1	-52	48	162*	-5
O=C1CC(c2ccc(S(=O)(=O)NCc3ccncc3)cc2)CN1 (stereo unspecified)	-3	-16	-12	8
Cn1c(-c2ccc(Br)o2)nc2ccccc21	-32	73*	76*	10
Cc1cc(CCN2CCC(=O)NC2=O)ccc1OC(C)C	3	-4	-10	4
Cc1ccc2nc(C(F)OC(F)(F)F)[nH]c2c1 (stereo unspecified)	14	-7	-10	-4
CCc1ccc2oc(-c3cccc(NC(=O)c4cccnc4)c3)nc2c1	-15	58*	32	nt
Cc1cc(C)n(-c2ccc(C(=O)Nc3nc4ccccc4s3)cc2)n1	-62	49*	26	4
Oc1ccc(-c2nnc(SCC3CCCCC3)o2)cc1	-12	59*	64*	21
O=C(NCCN1C(=O)C2C3C=CC(C3)C2C1=O)Nc1ccc(Br)cc1 (stereo unspecified)	-36	84*	84*	-4
Cc1ccc(NCc2nnc(SCC(=O)c3ccccc3)n2Cc2ccco2)c(C)c1	22	4	13	nt
Cc1cc(NC(=O)c2cc(-c3ccncc3)nc3c(C)cccc23)no1	31	29	48	78*
Cc1ccc2[nH]c3c(N4CCN(Cc5ccccc5)CC4)ncnc3c2c1	nt	-17	-26	nt
CCOc1ccc(S(=O)(=O)N2CCN(c3ccccc3OC)CC2)c2cccnc12	6	2	4	4
O=C(CSc1nccn1Cc1ccccc1)Nc1nccs1	-6	57*	14	-5
O=C(Nc1nccs1)c1ccc(S(=O)(=O)NCc2cccs2)cc1	15	16	16	9
Cc1csc2nc(CSc3nncn3-c3ccccc3)c(Br)n12	10	-2	21	12
CCCc1cc(=O)n2[nH]c(C)nc2n1	3	4	-9	-1
Cc1c(C(=O)N2CCOCC2)[nH]c2c1C(=O)CC(c1ccccc1Cl)C2 (stereo unspecified)	21	45	67*	82*
COc1ccc2c(c1)CCc1c(C(=O)NC3CCCCC3)noc1-2	-30	34	54*	7
Cc1cc(C)nc(SC2=CS(=O)(=O)c3ccccc32)n1	22	-65	-36	12
CCOC(=O)c1cnc(SCc2ccccc2)nc1N	-34	51*	67*	-2
CCNc1nc2nonc2nc1NCC	0	-19	-4	0
SMILES	HEK293 NFkB inh	RORA act	SF-1 act	Jurkat tox 60K
CC(C)OC(=O)c1ccc(NC(=O)C2C3CC4OC(=O)C2C4C3)cc1 (stereo unspecified)	-25	30	56*	8
O=C(Nc1ccc2c(c1)OCCO2)c1cncc(Br)c1	-22	29	31	-1
Cc1cccc(-c2nc(C#N)c(NC3CCCCC3)o2)c1	nt	35	50*	nt
COc1ccccc1N1CCN(c2nc(C)nc3c2oc2ccccc23)CC1	27	-6	2	77*
Cc1cc(C(=O)CN2C(=O)c3ccccc3S2(=O)=O)c(C)n1CC1CCCO1 (stereo unspecified)	84*	-62	-32	0
CC(Sc1nnnn1-c1ccccc1)C(=O)Nc1ccc(Cl)cn1 (stereo unspecified)	-5	-5	12	-2
CCCOc1ccc(-c2nnc(N)s2)cc1	nt	44	59*	nt
C=CCOc1ccc2ccccc2c1CNc1ncn[nH]1	14	-16	11	6
O=C(CCN1C(=O)CSC1=O)Nc1ccccc1	16	-18	-8	-2
O=C(O)c1nc2ccccc2nc1C(=O)O	-1	44	58*	7
O=C(COC(=O)c1cccc(NC(=O)c2ccco2)c1)c1ccc(Br)cc1	11	18	6	2
C=CCN(CC=C)S(=O)(=O)c1ccc2nc(NC(=O)C(C)C)sc2c1	15	60*	20	72*
O=C(c1ccco1)N1C(=O)c2cccc3cccc1c23	11	-10	6	-2
CCOc1ccc2nc(NC(=O)COC)sc2c1	-18	7	15	nt
CCOC(=O)C(N)CSC1CC(=O)N(c2ccc(C(=O)OC)cc2)C1=O (stereo unspecified)	13	-10	-2	4
CC(C)c1cc(C(=O)Nc2cccc(Cl)c2)no1	-41	34	25	2
Cc1ccc(C)c(Cn2c(CN(C)Cc3ccccc3)nc3c2c(=O)n(C)c(=O)n3C)c1	14	12	-20	-7
O=c1c2ccccc2nc2ccc(NCc3ccco3)nn12	-3	53*	9	13
C=CCNc1nc(-c2ccc(OC)cc2OC)cs1	-8	52*	102*	-6
C=CCN=C(NC#N)SCC(=O)c1cccc(OC)c1	-11	23	36	-7
CCCc1nnc(SCc2ccc(OC)cc2)n1N	9	5	32	3
CC(C)c1nnc(NC(=O)c2c(O)c3cccc4c3n(c2=O)CCC4)s1	46*	-7	-24	15
O=C(Nc1ccc(S(=O)(=O)N2CCCCCC2)cc1)c1ccco1	6	63*	33	4
CCOC(=O)c1ccc(N=CC2=C(O)CC(c3ccco3)CC2=O)cc1 (stereo unspecified)	nt	19	26	nt
O=c1nc(NCc2ccco2)sc2ncccc12	-3	-19	1	-2
SMILES	HEK293 NFkB inh	RORA act	SF-1 act	Jurkat tox 60K
CCOC(=O)N1CCN(C(=O)c2ccc3c(c2)sc2nc(-c4ccccc4)cn23)CC1	-20	62*	110*	11
c1ccc(OCCSc2nnnn2-c2ccccc2)cc1	-26	35	63*	0
COC(=O)c1nnn(CC(=O)Nc2cccc(OC)c2)c1C(=O)OC	5	-1	3	nt
COCCNC(=O)c1cc2sc3ccccc3c2s1	-17	61*	50*	-8
CCOC(=O)C1=C(N)OC2=C(C(=O)CC(C)(C)C2)C1c1ccco1 (stereo unspecified)	2	15	1	-10
CC(CN1CCCC1)OC(=O)COc1ccccc1 (stereo unspecified)	10	-16	-4	0
O=C1CCCCCN1Cc1nnc(SCc2nc3ccccc3s2)n1-c1ccccn1	4	61*	79*	nt
c1ccc(N2CCN(c3ccccc3)C2c2cccs2)cc1	8	58*	24	-6
CCC(C)[C@H](N)c1nnc(SCc2cccc(F)c2)o1 (stereo partly specified)	15	12	-6	-2
